ChEMBL document CHEMBL4689842, “EUbOPEN Chemogenomics Library wave 1” (2021)
Several values for one entry are separate records, joined by “and”; a condition that tells them apart may be missing. Equal values may be shown once.

System: Fibroblast
Assay: Multiplex assay against human fibroblast
Format: toxicity, cell-based
Conditions: 1 µM, compound concentration 1 uM
Summary of the method: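 Phenotypes for tubulin, mitochondrial mass and membrane permeability are expressed as per cents of healthy-nucleus cells. Cells were stained live at seeding with Hoechst33342, BioTracker Green Microtubule Cytoskeleton Dye, MitoTracker Red and Annexin V Alexa Fluor 680, then imaged after compound addition on a CQ1 microscope at 37°C and 5% CO2. Machine-learning gating in CellPathfinder separated Hoechst high-intensity objects from normal cells, divided normal cells by nuclear state (healthy, pyknosed, fragmented) and divided pyknosed cells into mitotic or apoptotic.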

SMILES: C[C@]1(O)C[C@@H](c2nc(-c3ccc4ccc(-c5ccccc5)nc4c3)c3c(N)nccn32)C1 [LINSITINIB]
- Population Apoptotic (%) (12 h, replicate 1): 56% and 93%
- Population Fragmented Nuclei (%) (12 h, replicate 1): 43% and 32%
- Population Healthy Nuclei (%) (12 h, replicate 1): 44% and 50%
- Population Hoechst High Intensity Objects (%) (12 h, replicate 1): 18% and 12%
- Population Membrane Permeable-Phenotype (%) (12 h, replicate 1): 13% and 8%
- Population Mitochondria Different-Phenotype (%) (12 h, replicate 1): 1%
- Population Normal (%) (12 h, replicate 1): 81% and 87%
- Population Pyknosed Nuclei (%) (12 h, replicate 1): 11% and 17%
- Total Cell Count (12 h, replicate 1): 345 and 206
- Population Apoptotic (%) (12 h, replicate 2): 40% and 66%
- Population Fragmented Nuclei (%) (12 h, replicate 2): 56% and 76%
- Population Healthy Nuclei (%) (12 h, replicate 2): 31% and 18%
- Population Hoechst High Intensity Objects (%) (12 h, replicate 2): 45% and 43%
- Population Membrane Permeable-Phenotype (%) (12 h, replicate 2): 0% and 9%
- Population Mitotic Cells (%) (12 h, replicate 2): 60% and 33%
- Population Normal (%) (12 h, replicate 2): 54% and 56%
- Population Pyknosed Nuclei (%) (12 h, replicate 2): 12% and 5%
- Total Cell Count (12 h, replicate 2): 75 and 105
- Population Apoptotic (%) (24 h, replicate 1): 52% and 80%
- Population Fragmented Nuclei (%) (24 h, replicate 1): 47% and 33%
- Population Healthy Nuclei (%) (24 h, replicate 1): 44% and 51%
- Population Hoechst High Intensity Objects (%) (24 h, replicate 1): 22% and 12%
- Population Membrane Permeable-Phenotype (%) (24 h, replicate 1): 9%
- Population Mitochondria Different-Phenotype (%) (24 h, replicate 1): 2% and 4%
- Population Mitotic Cells (%) (24 h, replicate 1): 47% and 20%
- Population Normal (%) (24 h, replicate 1): 77% and 87%
- Population Pyknosed Nuclei (%) (24 h, replicate 1): 8% and 14%
- Total Cell Count (24 h, replicate 1): 364 and 202
- Population Apoptotic (%) (24 h, replicate 2): 50%
- Population Fragmented Nuclei (%) (24 h, replicate 2): 58% and 75%
- Population Healthy Nuclei (%) (24 h, replicate 2): 37% and 21%
- Population Hoechst High Intensity Objects (%) (24 h, replicate 2): 33% and 52%
- Population Membrane Permeable-Phenotype (%) (24 h, replicate 2): 21% and 18%
- Population Mitotic Cells (%) (24 h, replicate 2): 50%
- Population Normal (%) (24 h, replicate 2): 66% and 47%
- Population Pyknosed Nuclei (%) (24 h, replicate 2): 3%
- Total Cell Count (24 h, replicate 2): 77 and 109
